Source: article PMC2585546 (Bioorganic & medicinal chemistry, 2008)

Assays:
[1] = target: RNA A; assay: Thiazole orange fluorescent intercalator displacement; assay type: binding; conditions: read-out: Dissociation constants (FID); apparent KD from IC50, competitive model; 50 mM Bis-Tris·HCl pH 7.0, 100 mM NaCl, 10 mM MgCl2, 50 nM thiazole orange, 100 nM RNA A, 25 °C; average of three independent measurements ± SD
[2] = test system: RNA C; assay: Thiazole orange fluorescence enhancement on RNA binding; conditions: thiazole orange 2.6 µM, RNA 2 µM
Outline: (§1)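 Fold rise in thiazole orange fluorescence, with the dye at 2.6 µM and each RNA at 2 µM. RNA A is an in vitro selected aptamer stem-loop, used as supplied. RNA B (human pre-miRNA 23b sequence) and control stem-loop RNA C were 2'-ACE-deprotected (100 mM acetic acid, TEMED to pH 3.8, 60 °C, 30 min), phenol/chloroform-extracted, ethanol-precipitated and kept in water at −20 °C.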

[3] = test system: RNA A; assay: Thiazole orange fluorescence enhancement on RNA binding
[4] = test system: RNA B; assay: Thiazole orange fluorescence enhancement on RNA binding; design: species or system human; conditions: thiazole orange 2.6 µM, RNA 2 µM
Outline: as §1

NC[C@@H]1O[C@H](O[C@H]2[C@@H](O)[C@H](O[C@H]3[C@@H](O)[C@H](N)C[C@H](N)[C@H]3O[C@H]3O[C@H](CN)[C@@H](O)[C@H](O)[C@H]3N)O[C@@H]2CO)[C@H](N)[C@@H](O)[C@@H]1O [compound 7, neomycin]
Kd [1]: > 60 µM

NC[C@H]1O[C@H](O[C@H]2[C@H](O)[C@@H](O[C@H]3O[C@H](CO)[C@@H](O)[C@H](N)[C@H]3O)[C@H](N)C[C@@H]2N)[C@H](O)[C@@H](O)[C@@H]1O [compound 8, kanamycin]
Kd [1]: > 100 µM

CN1C(=Cc2cc[n+](C)c3ccccc23)Sc2ccccc21 [thiazole orange]
Fold enhancement of thiazole orange fluorescence by control RNA C [2]: 96 fold
Fold stimulation of thiazole orange fluorescence by RNA A ([3]; thiazole orange 50 nM, RNA A 100 nM): ~20 fold
Fold enhancement of thiazole orange fluorescence by RNA A ([3]; thiazole orange 2.6 µM, RNA 2 µM): 2308 fold
Fold enhancement of thiazole orange fluorescence by RNA B [4]: 977 fold
